Consider nine compounds from ChEMBL document CHEMBL4428027, “3-Hydroxypyrimidine-2,4-diones as Selective Active Site Inhibitors of HIV Reverse Transcriptase-Associated RNase H: Design, Synthesis, and Biochemical Evaluations” (J Med Chem, 2016).

Activity calls are given as the source filed them. The calls are words filed in the database; no cut-off is given here.

Data set [1] deals with T1, Human immunodeficiency virus type 1 reverse transcriptase (Human immunodeficiency virus 1, UniProt Q72547). The data set can be described thus: Inhibition of RNase H activity of full length recombinant HIV1 reverse transcriptase assessed as reduction in nonspecific internal cleavage using HTS1 substrate. Put shortly:
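Recombinant p66/p51 RT heterodimer. Fluorescent RNA/DNA duplex substrate HTS-1 measures internal cleavage. IC50 is the mean of at least three independent experiments.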

Data set [2] has as its target T1, Human immunodeficiency virus type 1 reverse transcriptase. The data set can be described thus: Inhibition of RNase H activity of full length recombinant HIV1 reverse transcriptase assessed as reduction in DNA 3'-end cleavage using HTS2 substrate. Put shortly: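 Recombinant p66/p51 RT heterodimer. Fluorescent RNA/DNA duplex substrate HTS-2 reports DNA 3′-end-directed (polymerase-dependent) cleavage. IC50 is the mean of at least three independent experiments.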

For data set [3] the target is unchanged. Briefly: Inhibition of RNase H activity of full length recombinant HIV1 reverse transcriptase assessed as reduction in RNA 5'-end directed cleavage using HTS3 substrate.
Data set [4] has the same target. The data set can be described thus: Inhibition of re-constituted HIV1 reverse transcriptase RNase H domain fragment. An outline of the steps:
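Secondary check using a catalytically active, isolated HIV RNase H domain fragment (reconstituted) with duplex substrate HTS-1.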

Data set [5] has the same target. Briefly: Inhibition of polymerase activity of HIV1 reverse transcriptase using poly(rA)-oligo(dT)16 and [3H]-TTP incubated for 20 mins by liquid scintillation spectrometry. Put shortly:
(§1)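 Reaction mix: 10 µM [3H]-TTP, 40 nM poly(rA)-oligo(dT)16, 50 mM Tris-HCl pH 7.4 (37°C), 60 mM KCl, 5 mM MgCl2. Started with 10 nM RT; 20 min at 37°C. Quenched in ice-cold 10% TCA with 20 mM sodium pyrophosphate, then glass-fibre filtered and washed with TCA and ethanol. Label incorporation read by liquid scintillation.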

The nature of data set [6]: Toxicity against human HeLa P4/R5 cells. The data set is classed as cell-based.
The target of data set [7] is Human immunodeficiency virus type 1 integrase (Human immunodeficiency virus 1, UniProt Q7ZJM1). Briefly: Inhibition of HIV integrase pre-incubated for 10 mins before addition of oligo-5'-biotin ATGTGGAAAATCTCTAGCA annealed with ACTGCTAGAGATTTTCCACAT 3'-Cy5) substrate.
The test system of data set [8] is Human immunodeficiency virus 1. The data set can be described thus: Antiviral activity against HIV1 infected in human HeLa P4/R5 cells assessed as reduction in viral growth pre-incubated with cells for 16 hrs followed by additional 48 hrs incubation by fluorescence-based beta-galactosidase detection assay. It is filed as functional, organism-based. An outline of the steps: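 P4R5 HeLa indicator cells (CD4, CXCR4, CCR5; HIV LTR-driven β-galactosidase reporter), 5×10^3 cells/well in DMEM/10% FBS with puromycin 0.5 µg/ml. Drug added 16 h before HIV exposure, then 48 h further incubation. Infection read by fluorescence-based β-galactosidase detection.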

Data set [9] addresses Human immunodeficiency virus type 1 reverse transcriptase (Human immunodeficiency virus 1) (UniProt Q72547). Briefly: Inhibition of HIV1 polymerase activity of reverse transcriptase using poly(rA)-oligo(dT)16 and [3H]-TTP up to 25 uM incubated for 20 mins by liquid scintillation spectrometry. Put shortly:
as §1

The target is the same in data set [10]. The data set can be described thus: Inhibition of RNase H activity of full length recombinant HIV1 reverse transcriptase assessed as reduction in RNA 5'-end directed cleavage up to 25 uM using HTS3 substrate.
For data set [11] the target is unchanged. To be noted: up to 25 µM.
The target is the same in data set [12]. Briefly: Inhibition of RNase H activity of full length recombinant HIV1 reverse transcriptase assessed as reduction in nonspecific internal cleavage up to 25 uM using HTS1 substrate.
Data set [13] shares this target. The data set can be described thus: Inhibition of re-constituted HIV1 reverse transcriptase RNase H domain fragment up to 25 uM. Put shortly: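 Secondary check using a catalytically active, isolated HIV RNase H domain fragment (reconstituted) with duplex substrate HTS-1. […] Upper test concentration 25 µM.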

Sequence of Human immunodeficiency virus type 1 integrase (Q7ZJM1 whole entry): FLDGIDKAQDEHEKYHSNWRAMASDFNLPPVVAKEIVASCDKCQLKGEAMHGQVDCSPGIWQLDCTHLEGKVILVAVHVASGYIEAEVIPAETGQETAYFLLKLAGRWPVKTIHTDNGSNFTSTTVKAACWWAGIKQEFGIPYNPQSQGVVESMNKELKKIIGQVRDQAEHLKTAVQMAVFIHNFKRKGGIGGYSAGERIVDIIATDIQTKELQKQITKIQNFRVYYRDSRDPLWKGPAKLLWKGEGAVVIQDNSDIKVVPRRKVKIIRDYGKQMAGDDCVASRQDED

Usually IC50 stands for the concentration that inhibits the measured activity by half. As a reminder, the CC50 is the concentration giving 50% cytotoxicity. As for `COc1ccc(-c2cccc(Nc3cc(=O)n(O)c(=O)[nH]3)c2)cc1`, the IC50 in data set [1] (read-out: IC50) was 0.2 µM; in data set [2] (read-out: IC50) it was 0.3 µM; in data set [3] (read-out: IC50) it was 0.4 µM; in data set [4] (read-out: IC50), 0.1 µM; in [5] (read-out: IC50), 6.3 µM; in data set [7], > 100 µM. The CC50 in data set [6] was > 25 µM. For the same compound, the result in [8] was inactive.

`O=c1cc(Nc2cccc(-c3ccc(F)cc3)c2)[nH]c(=O)n1O`: the IC50 is 0.2 µM in data set [1] (read-out: IC50); 0.3 µM in data set [2] (read-out: IC50); 0.3 µM in data set [3] (read-out: IC50); 0.15 µM in data set [4] (read-out: IC50); 6.6 µM in data set [5] (read-out: IC50); > 100 µM in data set [7]. Moreover, the CC50 in data set [6] was > 25 µM. Besides, the outcome in data set [8] was inactive.

Consider `Cn1c(Nc2ccc(-c3cccc(C#N)c3)cc2)cc(=O)n(O)c1=O`, for which the IC50 in [1] (read-out: IC50) was 1.2 µM; in data set [2] (read-out: IC50) it was 3.7 µM; in data set [3] (read-out: IC50) it was 3.3 µM; in data set [4] (read-out: IC50), 0.9 µM; in data set [5], “Not Active”; in [7], 30 µM. The compound also returned a CC50 in [6] of 25 µM.

`Cc1ccc(-c2ccc(Nc3cc(=O)n(O)c(=O)[nH]3)cc2)cc1`: the IC50 in data set [1] (read-out: IC50) turned out to be 0.4 µM; in [2] (read-out: IC50), 0.7 µM; in data set [3] (read-out: IC50), 0.5 µM; in data set [4] (read-out: IC50), 0.4 µM; in data set [5] (read-out: IC50), 5.7 µM; in data set [7], 93 µM. The CC50 in data set [6] was > 25 µM. Besides, the result in data set [8] was inactive.

Turning to `COc1cccc(-c2ccc(Nc3cc(=O)n(O)c(=O)[nH]3)cc2)c1`, the CC50 in [6] was > 25 µM. Moreover, the result in data set [8] was inactive.

Take `Cn1c(Oc2ccccc2-c2ccccc2)cc(=O)n(O)c1=O`: the IC50 entry in data set [2], in data set [3] and in [5] was “Not Active” throughout. Moreover, the inhibition result in [9], in data set [10] and in [11] was “inactive” each time.

Take `Cn1c(Nc2cccc(C3CCOC3)c2)cc(=O)n(O)c1=O` (centres undefined): the IC50 result in data set [1], in data set [2], in data set [3], in data set [4] and in data set [5] was “Not Active” throughout. Further, the inhibition entry in data set [9], in data set [12], in data set [10], in [13] and in [11] was “inactive” throughout. In addition, the cytotoxic concentration (CC50) in data set [6] was > 25 µM.

For the compound `COc1cccc(-c2ccc(Oc3cc(=O)n(O)c(=O)n3C)cc2)c1`, the IC50 is 2 µM in data set [1] (read-out: IC50); 16 µM in data set [2] (read-out: IC50); 16 µM in data set [3] (read-out: IC50); 5.1 µM in data set [4] (read-out: IC50); “Not Active” in data set [5]. Besides, the inhibition entry in data set [9] was “inactive”. Besides, in data set [6], the CC50 turned out to be 6 µM.

Consider `COc1cccc(-c2cccc(Nc3cc(=O)n(O)c(=O)n3C)c2)c1`, for which the IC50 is 0.6 µM in [1] (read-out: IC50); 3.5 µM in data set [2] (read-out: IC50); 4.3 µM in data set [3] (read-out: IC50); 1.7 µM in data set [4] (read-out: IC50); “Not Active” in data set [5]; 4.6 µM in [7]. Moreover, the midpoint of cytotoxicity in [6], the CC50, lay at 10 µM.
